Reference: ChEMBL document CHEMBL1806449, “A class of Trp-Trp-AA-OBzl: Synthesis, in vitro anti-proliferation/in vivo anti-tumor evaluation, intercalation-mechanism investigation and 3D QSAR analysis” (Eur J Med Chem, 2011)
pIC50: −log10 of the molar value. Peptide text beside a SMILES is read from it. * marks the point of attachment. OBn = c1ccc(CO*)cc1

How the values were obtained:
[1] = test system: HepG2; test: Antiproliferative activity against human HepG2 cells after 48 hrs by MTT assay; format: functional, cell-based; details: HepG2, 48 h
[2] = test system: Mus musculus; test: Toxicity in ICR mouse xenografted with mouse S180 cells assessed as effect on brain weight at 8.9 umol/kg; format: organism-based, CCRF S-180; details: in vivo
Procedure, shortened: (§1)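 S180-bearing male ICR mice (10–12 weeks; 1×10^7 cells s.c. right oxter; 12 per group), daily i.p. 8.9 µmol/kg for seven days starting 24 h after implantation; NS, cytarabine and doxorubicin controls; liver, brain, kidney weights, spleen index and body-weight gain recorded.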

[3] = test system: Mus musculus; test: Acute toxicity in ICR mouse assessed as apparent changes in any organ at 500 mg/kg, ip administered qd for 7 days; format: organism-based; design: dose 500 mg/kg, route intraperitoneal; details: in vivo, 168 h
[4] = test system: CCRF S-180; test: Antitumor activity against mouse S180 cells xenografted in ICR mouse assessed as tumor growth inhibition at 8.9 umol/kg, ip administered 1 day after tumor inoculation qd for 7 days; format: functional; details: CCRF S-180, ip, read-out: GI
Procedure, shortened: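 Male ICR mice 10–12 weeks; S180 from ascites serially transplanted weekly; 1×10^7 viable cells in 0.2 ml NS implanted s.c. at right oxter; 24 h later randomized (10 per group); daily i.p. 8.9, 0.89 or 0.089 µmol/kg/day in 0.2 ml NS, 7 days; NS and cytarabine controls; sacrificed 24 h after last dose; inhibition % = [1−(Tw/Cw)]×100.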

[5] = test system: Mus musculus; test: Toxicity in ICR mouse xenografted with mouse S180 cells assessed as increase in spleen index at 8.9 umol/kg; format: organism-based, CCRF S-180; details: in vivo; procedure, shortened: as §1
[6] = test system: Mus musculus; test: Acute toxicity in ICR mouse assessed as tetanus at 500 mg/kg, ip administered qd for 7 days; format: organism-based; design: dose 500 mg/kg, route intraperitoneal; details: in vivo, 168 h
[7] = test system: Mus musculus; test: Toxicity in ICR mouse xenografted with mouse S180 cells assessed as increase in body weight at 8.9 umol/kg; format: organism-based, CCRF S-180; details: in vivo; procedure, shortened: as §1
[8] = test system: Mus musculus; test: Acute toxicity in ICR mouse assessed as twitch at 500 mg/kg, ip administered qd for 7 days; format: organism-based; design: dose 500 mg/kg, route intraperitoneal; details: in vivo, 168 h
[9] = Acute toxicity in ip dosed ICR mouse assessed as lethal dose; format: organism-based; details: in vivo
Procedure, shortened: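 Male ICR mice, 24 weeks old, got a single i.p. injection of 500 mg/kg in 0.2 ml NS (normal saline). They were watched for 7 days for neurotoxic behaviour (tremor, twitch, jumping, tetanus, supination) and for death.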

[10] = test system: H22; test: Antiproliferative activity against mouse H22 cells after 48 hrs by MTT assay; format: functional, cell-based; details: H22, 48 h
[11] = test system: Mus musculus; test: Toxicity in ICR mouse xenografted with mouse S180 cells assessed as effect on kidney weight at 8.9 umol/kg; format: organism-based, CCRF S-180; details: in vivo; procedure, shortened: as §1
[12] = test system: B16; test: Antiproliferative activity against mouse B16 cells after 48 hrs by MTT assay; format: functional, cell-based; details: B16, 48 h
[13] = test system: K562; test: Antiproliferative activity against human K562 cells after 48 hrs by MTT assay; format: functional, cell-based; details: K562, 48 h
[14] = test system: Mus musculus; test: Toxicity in ICR mouse xenografted with mouse S180 cells assessed as effect on liver weight at 8.9 umol/kg; format: organism-based, CCRF S-180; details: in vivo; procedure, shortened: as §1
[15] = test system: Mus musculus; test: Acute toxicity in ICR mouse assessed as jumping at 500 mg/kg, ip administered qd for 7 days; format: organism-based; design: dose 500 mg/kg, route intraperitoneal; details: in vivo, 168 h
[16] = test system: CCRF S-180; test: Antiproliferative activity against mouse S180 cells after 48 hrs by MTT assay; format: functional, cell-based; details: CCRF S-180, 48 h
[17] = test system: Mus musculus; test: Acute toxicity in ICR mouse assessed as supination at 500 mg/kg, ip administered qd for 7 days; format: organism-based; design: dose 500 mg/kg, route intraperitoneal; details: in vivo, 168 h
[18] = test system: Mus musculus; test: Acute toxicity in ICR mouse assessed as mortality at 500 mg/kg, ip administered qd for 7 days; format: organism-based; design: dose 500 mg/kg, route intraperitoneal; details: in vivo, 168 h
[19] = test system: Mus musculus; test: Acute toxicity in ICR mouse assessed as tremors at 500 mg/kg, ip administered qd for 7 days; format: organism-based; design: dose 500 mg/kg, route intraperitoneal; details: in vivo, 168 h

SMILES | pIC50 [1] | Activity [2] | Activity [3] | inhibition in vivo at 8.9 µmol/kg [4] | Activity [5] | Activity [6] | Activity [7] | Activity [8] | LD50 [9] | pIC50 [10] | Activity [11] | pIC50 [12] | pIC50 [13] | Activity [14] | Activity [15] | pIC50 [16] | Activity [17] | Activity [18] | Activity [19]
N[C@@H](Cc1c[nH]c2ccccc12)C(=O)N[C@@H](Cc1c[nH]c2ccccc12)C(=O)NCC(=O)OCc1ccccc1 (H-Trp-Trp-Gly-OBn) | 4.75 | 0.27 g | Non-toxic | 56.6% | 8.11 | Non-toxic | 9.77 g | Non-toxic | > 500 mg/kg | 4.65 | 0.16 g | 4.61 | 4.79 | 1.8 g | Non-toxic | 4.71 | Non-toxic | Non-toxic | Non-toxic
N[C@@H](Cc1c[nH]c2ccccc12)C(=O)N[C@@H](Cc1c[nH]c2ccccc12)C(=O)N[C@@H](Cc1cnc[nH]1)C(=O)OCc1ccccc1 (H-Trp-Trp-His-OBn) | 4.56 | 0.28 g | Non-toxic | 30.7% | 8.34 | Non-toxic | 10.04 g | Non-toxic | > 500 mg/kg | 4.57 | 0.16 g | 4.50 | 4.60 | 1.78 g | Non-toxic | 4.58 | Non-toxic | Non-toxic | Non-toxic
CC[C@H](C)[C@H](NC(=O)[C@H](Cc1c[nH]c2ccccc12)NC(=O)[C@@H](N)Cc1c[nH]c2ccccc12)C(=O)OCc1ccccc1 (H-Trp-Trp-Ile-OBn) | 4.65 | 0.28 g | Non-toxic | 51.5% | 8.12 | Non-toxic | 9.8 g | Non-toxic | > 500 mg/kg | 4.66 | 0.17 g | 4.59 | 4.71 | 1.85 g | Non-toxic | 4.72 | Non-toxic | Non-toxic | Non-toxic
CSCC[C@H](NC(=O)[C@H](Cc1c[nH]c2ccccc12)NC(=O)[C@@H](N)Cc1c[nH]c2ccccc12)C(=O)OCc1ccccc1 (H-Trp-Trp-Met-OBn) | 4.28 | 0.28 g | Non-toxic | 16.9% | 7.69 | Non-toxic | 8.93 g | Non-toxic | > 500 mg/kg | 4.31 | 0.16 g | 4.18 | 4.38 | 1.74 g | Non-toxic | 4.31 | Non-toxic | Non-toxic | Non-toxic
N[C@@H](Cc1c[nH]c2ccccc12)C(=O)N[C@@H](Cc1c[nH]c2ccccc12)C(=O)N[C@@H](Cc1ccccc1)C(=O)OCc1ccccc1 (H-Trp-Trp-Phe-OBn) | 4.78 | 0.28 g | Non-toxic | 56.7% | 7.96 | Non-toxic | 9.86 g | Non-toxic | > 500 mg/kg | 4.76 | 0.16 g | 4.71 | 4.83 | 1.89 g | Non-toxic | 4.84 | Non-toxic | Non-toxic | Non-toxic
